Tests used:
[1] = Cytotoxicity against mouse EAC cells after 24 hrs by MTT assay; type: functional, cell-based; conditions: Ehrlich
Outline: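 Mouse Ehrlich ascites tumour cells were given at least one in vitro passage before use, then plated at 10⁴ cells/well with 24 h attachment. Compounds in 0.1% DMSO/medium were tested at 1–100 for 24 h against vehicle controls. MTT (1 mg/mL) was applied for 4 h at 37 °C, formazan dissolved in DMSO and A540 read. Done in triplicate; % cytotoxicity was taken relative to control and blank absorbances.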

MCF7 [2] = assay: Cytotoxicity against human MCF7 cells after 24 hrs by MTT assay; type: functional, cell-based; conditions: for IC50: MCF7, 24 h
Outline: (§1)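 Exponentially growing cells were seeded at 10⁴ cells/well and allowed to attach for 24 h. Compounds were dissolved in 0.1% DMSO, diluted in medium and added across 1–100 for 24 h; controls received medium with 0.1% DMSO. MTT (1 mg/mL) was added for 4 h at 37 °C, formazan was solubilised in DMSO and A540 read. Assays were run in triplicate, with % cytotoxicity calculated from control-, blank- and test-well absorbances.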

A549 = assay: Cytotoxicity against human A549 cells after 24 hrs by MTT assay; type: functional, cell-based; conditions: A549, 24 h; outline: as §1
MCF7 [3] = assay: Cytotoxicity against human MCF7 cells at 1 to 50 uM by MTT assay; type: functional, cell-based; conditions: TDE = time-dependent effect
Outline: (§2)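 Time-course MTT: MCF-7 cells were seeded at 5 × 10³ cells/well and exposed to compounds at 1–50. % cytotoxicity and IC50 were determined at 24, 48 and 72 h using MTT read-out at 540 nm. Each experiment was performed independently three times and reported as mean ± SD.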

MCF7 [4] = assay: Cytotoxicity against human MCF7 cells after 48 hrs by MTT assay; type: functional, cell-based; conditions: MCF7, 48 h; outline: as §2
MCF7 [5] = assay: Cytotoxicity against human MCF7 cells after 72 hrs by MTT assay; type: functional, cell-based; conditions: MCF7, 72 h; outline: as §2
MCF7 [6] = assay: Ratio of IC50 for human MCF7 cells after 24 hrs to IC50 for human MCF7 cells after 72 hrs by MTT assay; type: functional
Outline: (§3)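 MCF-7 cells at 5 × 10³ cells/well were treated with compounds at 1–50, and MTT IC50 values were determined at 24, 48 and 72 h (three independent experiments, mean ± SD). The fold reduction is the 24 h IC50 divided by the 48 h or 72 h IC50.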

MCF7 [7] = assay: Ratio of IC50 for human MCF7 cells after 24 hrs to IC50 for human MCF7 cells after 48 hrs by MTT assay; type: functional; outline: as §3

Compound | IC50 [1] [µM] | IC50 (MCF7 [2]) [µM] | IC50 (A549) [µM] | Activity (MCF7 [3]) | IC50 (MCF7 [4]) [µM] | IC50 (MCF7 [5]) [µM] | Activity (MCF7 [2]) | Ratio IC50 (MCF7 [6]) | Ratio IC50 (MCF7 [7])
Cn1nc(-c2nnc(SCc3cccc([N+](=O)[O-])c3)o2)cc1-c1ccc(C(F)(F)F)cc1 | > 100 | > 100 | – | – | – | – | – | – | –
Cn1nc(-c2nnc(SCc3ccc(Cl)c(Cl)c3)o2)cc1-c1ccc(C(F)(F)F)cc1 | 46.2 | 27.2 | 44.2 | – | – | – | – | – | –
Cn1nc(-c2nnc(SCCOc3ccccc3F)o2)cc1-c1ccc(C(F)(F)F)cc1 | 25.2 | 23.1 | 48.1 | tde | 19.2 | 14.2 | Dose-dependent effect | – | –
COc1cccc2c1C(=O)c1c(O)c3c(c(O)c1C2=O)C[C@@](O)(C(=O)CO)C[C@@H]3O[C@H]1C[C@H](N)[C@H](O)[C@H](C)O1 [DOXORUBICIN] | – | – | 3.28 | – | – | – | – | – | –
Cn1nc(-c2ccc(C(F)(F)F)cc2)cc1-c1nnc(SCc2cccc([N+](=O)[O-])c2)o1 | > 100 | > 100 | – | – | – | – | – | – | –
Cn1nc(-c2ccc(C(F)(F)F)cc2)cc1-c1nnc(SCc2c(F)cccc2F)o1 | 38.5 | 46.2 | 72.2 | – | – | – | – | – | –
Cn1nc(-c2ccc(C(F)(F)F)cc2)cc1-c1nnc(SCc2ccc(C(F)(F)F)cc2)o1 | 27.2 | 27.1 | 39.8 | – | – | – | – | – | –
Cn1nc(-c2nnc(SCc3cccc(Cl)c3Cl)o2)cc1-c1ccc(C(F)(F)F)cc1 | 36.8 | 32.2 | 54.3 | – | – | – | – | – | –
Cn1nc(-c2nnc(SCc3ccc(Cl)cc3F)o2)cc1-c1ccc(C(F)(F)F)cc1 | 26.2 | 18.2 | 48.2 | tde | 12.2 | 9.8 | Dose-dependent effect | – | –
Cn1nc(-c2nnc(S)o2)cc1-c1ccc(C(F)(F)F)cc1 | 68.2 | > 100 | – | – | – | – | – | – | –
Cn1nc(-c2ccc(C(F)(F)F)cc2)cc1-c1nnc(SCCc2ccc(F)cc2)o1 | 39.5 | 45.4 | 84.2 | – | – | – | – | – | –
Cn1nc(-c2nnc(SCCc3ccc(F)cc3)o2)cc1-c1ccc(C(F)(F)F)cc1 | 29.2 | 25.2 | 39 | tde | 21.1 | 18.1 | Dose-dependent effect | – | –
Cn1nc(-c2ccc(C(F)(F)F)cc2)cc1-c1nnc(S)o1 | 75.3 | > 100 | – | – | – | – | – | – | –
Cn1nc(-c2nnc(SCc3ccc(C(F)(F)F)cc3)o2)cc1-c1ccc(C(F)(F)F)cc1 | 20.5 | 15.5 | 29.2 | tde | 8.86 | 5.25 | Dose-dependent effect | 2.96 | 1.75
Cn1nc(-c2ccc(C(F)(F)F)cc2)cc1-c1nnc(SCCOc2ccccc2F)o1 | 35.1 | 33.3 | 68.1 | – | – | – | – | – | –
Cn1nc(-c2nnc(SCc3c(F)cccc3F)o2)cc1-c1ccc(C(F)(F)F)cc1 | 28.2 | 26.2 | 38 | tde | 20.5 | 16.2 | Dose-dependent effect | – | –
Cn1nc(-c2ccc(C(F)(F)F)cc2)cc1-c1nnc(SCc2cccc(Cl)c2Cl)o1 | 56.5 | 60.2 | 84.2 | – | – | – | – | – | –
